Source: publication PMC6139428 (Molecular Nutrition & Food Research, 2017)
Entries after “also recorded” stand apart in the source; their conditions may differ.

System: MC3T3‐E1 cells
Experiment: Alkaline phosphatase
Type: cell-based
Conditions: 0.1–0 5 μ M, 6 days differentiation
Procedure, shortened: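 MC3T3‐E1 subclone 4 cells were kept in αMEM without L‐ascorbic acid and seeded at 2 × 10^4 cells/well. Differentiation was induced with 50 μg mL–1 L‐ascorbic acid and 10 mM β‐glycerophosphate plus test compound for 6 days. Cells were PBS‐washed and lysed in 0.2% Triton X‐100, and ALP was read with a pNPP kit. Means ± SD, n = 3, three independent experiments, tested against the control group.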

Molecule	ALP activity
O=c1c(-c2ccc(OS(=O)(=O)O)cc2)coc2cc(O)cc(O)c12 [Genistein 4′‐sulfate]	stimulated ALP activity
COc1ccc(-c2coc3cc(O)ccc3c2=O)cc1 [Formononetin]	stimulated ALP activity
O=C(O)/C=C/c1ccc(O)c(O)c1 [Caffeic acid]	stimulated ALP activity
O=C(O)[C@H]1O[C@@H](Oc2ccc3c(c2)OC[C@H](c2ccc(O)cc2)C3)[C@H](O)[C@@H](O)[C@@H]1O [Equol 7‐glucuronide]	stimulated ALP activity

Same assay, conditions: abstract summary

Molecule	osteoblastogenesis
O=c1c(-c2ccc(OS(=O)(=O)O)cc2)coc2cc(O)cc(O)c12 [Genistein 4′‐sulfate]	promote osteoblastogenesis
O=C(O)[C@H]1O[C@@H](Oc2ccc3c(c2)OC[C@H](c2ccc(O)cc2)C3)[C@H](O)[C@@H](O)[C@@H]1O [Equol 7‐glucuronide]	promote osteoblastogenesis

System: not listed separately
Experiment: Nutrikinetics of isoflavone metabolites in serum after oral boiled soybean
Type: in vivo, mice (C57BL/6)
Conditions: OVX groups

Molecule	AUC(0–24h), CGJ administered versus BS administered
O=c1c(-c2ccc(O)cc2)coc2cc(O)cc(O)c12 [Genistein]	significantly higher
O=c1c(-c2ccc(OS(=O)(=O)O)cc2)coc2cc(O)cc(O)c12 [Genistein 4′‐sulfate]	significantly higher

Same assay, conditions: OVX mice, relative peak area

Molecule	serum concentration, CGJ‐treated compared with BS‐treated
O=c1c(-c2ccc(O)cc2)coc2cc(O)cc(O)c12 [Genistein]	higher concentrations; also recorded: significantly higher
O=c1c(-c2ccc(O)cc2)coc2cc(O)ccc12 [Daidzein]	significantly higher
O=c1c(-c2ccc(OS(=O)(=O)O)cc2)coc2cc(O)cc(O)c12 [Genistein 4′‐sulfate]	higher concentrations
Dihydrodaidzein sulfate	higher concentrations
Methyl caffeic acid	higher in BS‐treated
COc1ccc(-c2coc3cc(O)ccc3c2=O)cc1 [Formononetin]	higher in BS‐treated
O=C(O)c1ccc(O)cc1 [4‐hydroxybenzoic acid, 4‐Hydroxybenzoic acid]	higher in BS‐treated
O=C(O)/C=C/c1ccc(O)c(O)c1 [Caffeic acid]	higher in BS‐treated
O=C(O)[C@H]1O[C@@H](Oc2ccc3c(c2)OC[C@H](c2ccc(O)cc2)C3)[C@H](O)[C@@H](O)[C@@H]1O [Equol 7‐glucuronide]	higher concentrations

Same assay, conditions: OVX mice; abstract does not name the group

Molecule	bioavailability, CGJ‐treated compared to BS‐treated (unfermented soybean)
O=c1c(-c2ccc(O)cc2)coc2cc(O)cc(O)c12 [Genistein]	enhances
O=C(O)[C@H]1O[C@@H](Oc2ccc3c(c2)OC[C@H](c2ccc(O)cc2)C3)[C@H](O)[C@@H](O)[C@@H]1O [Equol 7‐glucuronide]	enhances; also recorded: higher bioavailability

Same assay, conditions: all groups

Molecule	concentration based on area‐under‐the‐curve analysis
O=c1c(-c2ccc(O)cc2)coc2cc(O)cc(O)c12 [Genistein]	high concentrations
O=c1c(-c2ccc(O)cc2)coc2cc(O)ccc12 [Daidzein]	high concentrations
O=c1c(-c2ccc(OS(=O)(=O)O)cc2)coc2cc(O)cc(O)c12 [Genistein 4′‐sulfate]	high concentrations
Dihydrodaidzein sulfate	high concentrations
O=C(O)[C@H]1O[C@@H](Oc2ccc3c(c2)OC[C@H](c2ccc(O)cc2)C3)[C@H](O)[C@@H](O)[C@@H]1O [Equol 7‐glucuronide]	high concentrations

Same assay, conditions: pooled serum of sham and OVX groups after BS or CGJ, UPLC–QTOF‐MS

Molecule	detection in pooled serum samples
O=c1c(-c2ccc(O)cc2)coc2cc(O)cc(O)c12 [Genistein]	detected
COc1cc2c(=O)c(-c3ccc(O)cc3)coc2cc1O [Glycitein]	detected
O=c1c(-c2ccc(O)cc2)coc2cc(O[C@@H]3O[C@H](CO)[C@@H](O)[C@H](O)[C@H]3O)ccc12 [Daidzin]	not detected
O=c1c(-c2ccc(O)cc2)coc2cc(O[C@@H]3O[C@H](CO)[C@@H](O)[C@H](O)[C@H]3O)cc(O)c12 [Genistin]	not detected

Same assay, conditions: sham group

Molecule	AUC, CGJ treatment versus BS treatment
O=c1c(-c2ccc(O)cc2)coc2cc(O)cc(O)c12 [Genistein]	significantly higher
O=c1c(-c2ccc(O)cc2)coc2cc(O)ccc12 [Daidzein]	significantly higher

System: MC3T3‐E1 cells
Experiment: Mineralization assay
Type: cell-based
Conditions: 21‐day incubation
Procedure, shortened: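 MC3T3‐E1 cells were differentiated with test compound and incubated 21 days. Cells were washed, fixed in 4% formalin and stained with 2% Alizarin Red S. Bound stain was solubilized in 10% […] in 10 mM sodium phosphate and absorbance read at 562 nm. Means ± SD, n = 3, three independent experiments, tested against the control group.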

Molecule	mineralization, calcium deposition by ARS staining
O=c1c(-c2ccc(OS(=O)(=O)O)cc2)coc2cc(O)cc(O)c12 [Genistein 4′‐sulfate]	Extensive calcium deposition
O=C(O)/C=C/c1ccc(O)c(O)c1 [Caffeic acid]	Extensive calcium deposition
O=C(O)[C@H]1O[C@@H](Oc2ccc3c(c2)OC[C@H](c2ccc(O)cc2)C3)[C@H](O)[C@@H](O)[C@@H]1O [Equol 7‐glucuronide]	Extensive calcium deposition

System: RAW 264.7 cells
Experiment: RANKL‐induced bone resorption activity
Type: cell-based
Conditions: abstract summary
Procedure, shortened: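 RAW 264.7 macrophages were grown in DMEM and seeded. Medium was replaced with RANKL‐containing differentiation medium plus test compound, then held 5 days without medium change. Bone resorption activity was measured with a commercial bone resorption assay kit. Means ± SD, n = 3, three independent experiments, tested against the control group.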

Molecule	osteoclast formation
O=c1c(-c2ccc(OS(=O)(=O)O)cc2)coc2cc(O)cc(O)c12 [Genistein 4′‐sulfate]	inhibit osteoclast formation
O=C(O)[C@H]1O[C@@H](Oc2ccc3c(c2)OC[C@H](c2ccc(O)cc2)C3)[C@H](O)[C@@H](O)[C@@H]1O [Equol 7‐glucuronide]	inhibit osteoclast formation
